In ChEMBL document CHEMBL1152956, “Synthesis and cytotoxic activity of 5,6-heteroaromatically annulated pyridine-2,4-diamines” (Bioorg Med Chem, 2009):

System: RT-4
Assay: Growth inhibition of human RT4 cells at 20 uM after 96 hrs by crystal violet staining
Assay type: functional
Details: RT-4, 96 h, read-out: GI
How it was run: (§1)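 This was a single-concentration screen. Actively dividing cells had 96 h continuous exposure to compound diluted 1000-fold from a DMSO solution into medium. Cells were fixed with glutaraldehyde and stained with crystal violet. Bound dye was redissolved in 70% ethanol and read at OD 570 nm. Growth inhibition was expressed against untreated controls.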
In the case of `CN(C)c1cc(N)c2c3c(sc2n1)CCCC3`, the inhibition of growth at 20 µM is reported as < 50%.
With `Nc1cc(N2CCCC2)nc2sc(-c3ccccc3)c(-c3ccccc3)c12` the inhibition of growth at 20 µM was < 50%.
In the case of `Cc1oc2nc(N3CCCC3)cc(N)c2c1C`, the inhibition of growth at 20 µM is reported as < 50%.
For `CN(C)c1cc(N)c2c3ccccc3n(C)c2n1`, the inhibition of growth at 20 µM was < 50%.
With `COc1ccc(Cn2c3nc(N(C)C)cc(N)c3c3ccc4ccccc4c32)cc1` the inhibition of growth at 20 µM was < 50%.
In the case of `CN(C)c1cc(N)c2c(-c3ccccc3)c(-c3ccccc3)sc2n1`, the inhibition of growth at 20 µM is reported as < 50%.

System: A-427
Assay: Growth inhibition of human A427 cells at 20 uM after 96 hrs by crystal violet staining
Assay type: functional
Details: A-427, 96 h, read-out: GI
How it was run: as §1
For `CN(C)c1cc(N)c2c3c(sc2n1)CCCC3`, the inhibition of growth at 20 µM was < 50%.
For `Cc1oc2nc(N3CCCC3)cc(N)c2c1C`, the inhibition of growth at 20 µM was < 50%.
In the case of `CN(C)c1cc(N)c2c3ccccc3n(C)c2n1`, the inhibition of growth at 20 µM is reported as < 50%.
In the case of `COc1ccc(Cn2c3nc(N(C)C)cc(N)c3c3ccc4ccccc4c32)cc1`, the inhibition of growth at 20 µM is reported as < 50%.

System: 5637
Assay: Growth inhibition of human 5637 cells at 20 uM after 96 hrs by crystal violet staining
Assay type: functional
Details: Homo sapiens, 5637, 96 h; read-out: GI
How it was run: as §1
For `CN(C)c1cc(N)c2c3c(sc2n1)CCCC3`, the inhibition of growth at 20 µM was < 50%.
For `Cc1oc2nc(N3CCCC3)cc(N)c2c1C`, the inhibition of growth at 20 µM was < 50%.
For `CN(C)c1cc(N)c2c3ccccc3n(C)c2n1`, the inhibition of growth at 20 µM was < 50%.
In the case of `COc1ccc(Cn2c3nc(N(C)C)cc(N)c3c3ccc4ccccc4c32)cc1`, the inhibition of growth at 20 µM is reported as < 50%.

System: MCF7
Assay: Cytotoxicity against human MCF7 cells after 96 hrs by crystal violet staining
Assay type: functional, cell-based
Details: MCF7, 96 h
How it was run: (§2)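 Compounds were held as 20 mM DMSO stocks at -20 °C and serially diluted in DMSO to working solutions of 20, 10, 5.0, 2.50, 1.25 and […]. Five of these were diluted 1000-fold into medium, with DMSO-only controls. Dividing cells had 96 h continuous exposure, then glutaraldehyde fixation and crystal violet staining. Dye was redissolved in 70% ethanol and read at OD 570 nm. IC50 came from linear regression of log dose–response curves.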
With `CN(C)c1cc(N)c2c3c(sc2n1)CCCC3` the IC50 was > 20 µM.
`Nc1cc(N2CCCC2)nc2sc(-c3ccccc3)c(-c3ccccc3)c12` showed an IC50 of 13.7 µM.
For `Cc1oc2nc(N3CCCC3)cc(N)c2c1C`, the IC50 was > 20 µM.
For `CN(C)c1cc(N)c2c3ccccc3n(C)c2n1`, the IC50 was > 20 µM.
With `COc1ccc(Cn2c3nc(N(C)C)cc(N)c3c3ccc4ccccc4c32)cc1` the IC50 was > 20 µM.
Work on `CN(C)c1cc(N)c2c(-c3ccccc3)c(-c3ccccc3)sc2n1` yielded an IC50 of 16.2 µM.

System: not listed separately
Assay: Cytotoxicity against human LCLC-103H cells after 96 hrs by crystal violet staining
Assay type: functional, cell-based
Details: not given
How it was run: as §2
With `CN(C)c1cc(N)c2c3c(sc2n1)CCCC3` the IC50 was > 20 µM.
`Nc1cc(N2CCCC2)nc2sc(-c3ccccc3)c(-c3ccccc3)c12` showed an IC50 of 9.79 µM.
In the case of `Cc1oc2nc(N3CCCC3)cc(N)c2c1C`, the IC50 is reported as > 20 µM.
In the case of `CN(C)c1cc(N)c2c3ccccc3n(C)c2n1`, the IC50 is reported as > 20 µM.
For `COc1ccc(Cn2c3nc(N(C)C)cc(N)c3c3ccc4ccccc4c32)cc1`, the IC50 was > 20 µM.
`CN(C)c1cc(N)c2c(-c3ccccc3)c(-c3ccccc3)sc2n1` showed an IC50 of 10.6 µM.

System: DAN-G
Assay: Cytotoxicity against human DAN-G cells after 96 hrs by crystal violet staining
Assay type: functional, cell-based
Details: not given
How it was run: as §2
In the case of `CN(C)c1cc(N)c2c3c(sc2n1)CCCC3`, the IC50 is reported as > 20 µM.
`Nc1cc(N2CCCC2)nc2sc(-c3ccccc3)c(-c3ccccc3)c12` gave an IC50 of 8.17 µM.
For `Cc1oc2nc(N3CCCC3)cc(N)c2c1C`, the IC50 was > 20 µM.
With `CN(C)c1cc(N)c2c3ccccc3n(C)c2n1` the IC50 was > 20 µM.
In the case of `COc1ccc(Cn2c3nc(N(C)C)cc(N)c3c3ccc4ccccc4c32)cc1`, the IC50 is reported as > 20 µM.
With `CN(C)c1cc(N)c2c(-c3ccccc3)c(-c3ccccc3)sc2n1` the IC50 was 15.2 µM.

System: RT-4
Assay: Cytotoxicity against human RT4 cells after 96 hrs by crystal violet staining
Assay type: functional, cell-based
Details: RT-4, 96 h
How it was run: as §2
For `CN(C)c1cc(N)c2c3c(sc2n1)CCCC3`, the IC50 was > 20 µM.
For `Nc1cc(N2CCCC2)nc2sc(-c3ccccc3)c(-c3ccccc3)c12`, the IC50 was > 20 µM.
With `Cc1oc2nc(N3CCCC3)cc(N)c2c1C` the IC50 was > 20 µM.
With `CN(C)c1cc(N)c2c3ccccc3n(C)c2n1` the IC50 was > 20 µM.
In the case of `COc1ccc(Cn2c3nc(N(C)C)cc(N)c3c3ccc4ccccc4c32)cc1`, the IC50 is reported as > 20 µM.
With `CN(C)c1cc(N)c2c(-c3ccccc3)c(-c3ccccc3)sc2n1` the IC50 was > 20 µM.

System: A-427
Assay: Cytotoxicity against human A427 cells after 96 hrs by crystal violet staining
Assay type: functional, cell-based
Details: A-427, 96 h
How it was run: as §2
With `CN(C)c1cc(N)c2c3c(sc2n1)CCCC3` the IC50 was > 20 µM.
With `Nc1cc(N2CCCC2)nc2sc(-c3ccccc3)c(-c3ccccc3)c12` the IC50 was 8.76 µM.
In the case of `Cc1oc2nc(N3CCCC3)cc(N)c2c1C`, the IC50 is reported as > 20 µM.
For `CN(C)c1cc(N)c2c3ccccc3n(C)c2n1`, the IC50 was > 20 µM.
In the case of `COc1ccc(Cn2c3nc(N(C)C)cc(N)c3c3ccc4ccccc4c32)cc1`, the IC50 is reported as > 20 µM.
`CN(C)c1cc(N)c2c(-c3ccccc3)c(-c3ccccc3)sc2n1` gave an IC50 of 11.2 µM.

System: 5637
Assay: Cytotoxicity against human 5637 cells after 96 hrs by crystal violet staining
Assay type: functional, cell-based
Details: Homo sapiens, 5637, 96 h
How it was run: as §2
With `CN(C)c1cc(N)c2c3c(sc2n1)CCCC3` the IC50 was > 20 µM.
`Nc1cc(N2CCCC2)nc2sc(-c3ccccc3)c(-c3ccccc3)c12` gave an IC50 of 8.18 µM.
In the case of `Cc1oc2nc(N3CCCC3)cc(N)c2c1C`, the IC50 is reported as > 20 µM.
For `CN(C)c1cc(N)c2c3ccccc3n(C)c2n1`, the IC50 was > 20 µM.
For `COc1ccc(Cn2c3nc(N(C)C)cc(N)c3c3ccc4ccccc4c32)cc1`, the IC50 was > 20 µM.
For `CN(C)c1cc(N)c2c(-c3ccccc3)c(-c3ccccc3)sc2n1`, the IC50 was 10.1 µM.

System: not listed separately
Assay: Growth inhibition of human LCLC-103H cells at 20 uM after 96 hrs by crystal violet staining
Assay type: functional
Details: read-out: GI
How it was run: as §1
With `CN(C)c1cc(N)c2c3c(sc2n1)CCCC3` the inhibition of growth at 20 µM was < 50%.
In the case of `Cc1oc2nc(N3CCCC3)cc(N)c2c1C`, the inhibition of growth at 20 µM is reported as < 50%.
For `CN(C)c1cc(N)c2c3ccccc3n(C)c2n1`, the inhibition of growth at 20 µM was < 50%.
In the case of `COc1ccc(Cn2c3nc(N(C)C)cc(N)c3c3ccc4ccccc4c32)cc1`, the inhibition of growth at 20 µM is reported as < 50%.

System: DAN-G
Assay: Growth inhibition of human DAN-G cells at 20 uM after 96 hrs by crystal violet staining
Assay type: functional
Details: read-out: GI
How it was run: as §1
For `CN(C)c1cc(N)c2c3c(sc2n1)CCCC3`, the inhibition of growth at 20 µM was < 50%.
With `Cc1oc2nc(N3CCCC3)cc(N)c2c1C` the inhibition of growth at 20 µM was < 50%.
For `CN(C)c1cc(N)c2c3ccccc3n(C)c2n1`, the inhibition of growth at 20 µM was < 50%.
For `COc1ccc(Cn2c3nc(N(C)C)cc(N)c3c3ccc4ccccc4c32)cc1`, the inhibition of growth at 20 µM was < 50%.

System: MCF7
Assay: Growth inhibition of human MCF7 cells at 20 uM after 96 hrs by crystal violet staining
Assay type: functional
Details: MCF7, 96 h, read-out: GI
How it was run: as §1
For `CN(C)c1cc(N)c2c3c(sc2n1)CCCC3`, the inhibition of growth at 20 µM was < 50%.
With `Cc1oc2nc(N3CCCC3)cc(N)c2c1C` the inhibition of growth at 20 µM was < 50%.
In the case of `CN(C)c1cc(N)c2c3ccccc3n(C)c2n1`, the inhibition of growth at 20 µM is reported as < 50%.
In the case of `COc1ccc(Cn2c3nc(N(C)C)cc(N)c3c3ccc4ccccc4c32)cc1`, the inhibition of growth at 20 µM is reported as < 50%.
